IMP-1 inh: IMP-1 metallo-beta-lactamase inhibitors, primary screen, biochemical, epi-absorbance readout, Pseudomonas aeruginosa enzyme; 290,000 tested, 0.45% active; inhibition, % at 5.6 µM; metallo-beta-lactamase IMP-1 (Pseudomonas aeruginosa); purified IMP-1, nitrocefin hydrolysis, epi-absorbance fluorescence;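 active means inhibition above the mean plus 3 SD of all compounds in the same screening run, cut at about 4.5% in these data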;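 further: 0% = IMP-1 with DMSO and 100% = DMSO wells lacking enzyme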
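System: Purified IMP-1 | Read-out basis: Percent enzyme inhibition | Controls: IMP-1 with DMSO as 0%, enzyme-free DMSO as 100% | Replicates: One well per compound | Doses: 5.6 µM nominal single concentration | Detection: Epi-absorbance fluorescence, 480 nm excitation, 530 nm emission | Incubation: 25 °C, 15 min preincubation, 25 min reaction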
FID counter: compounds displacing fluorescent DNA intercalator, primary screen, artefact control for HCV NS3 helicase inhibitor project, biochemical, FID fluorescence. DNA fluorescent intercalator displacement. inhibition, % at 7.9 µM. 290,000 tested, 0.17% active; in the data active means inhibition above about 37%;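 further: 0% = vehicle and 100% = reference compound; higher means more ethidium bromide displaced from hairpin DNA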
SUMO HTRF inh: inhibitors of in vitro SUMOylation cascade, primary screen, biochemical, HTRF, uHTS. AID 2006, 2009. SUMO-conjugating enzyme UBC9 (Homo sapiens), P63279. inhibition, % at 35 µM. HTRF SUMOylation assay, SAE1/SAE2 + UBC9. 290,000 tested, 0.36% active; in the data active means inhibition above about 50%, passing the limit was not always enough
Target sequence (P63279 whole entry, looked up): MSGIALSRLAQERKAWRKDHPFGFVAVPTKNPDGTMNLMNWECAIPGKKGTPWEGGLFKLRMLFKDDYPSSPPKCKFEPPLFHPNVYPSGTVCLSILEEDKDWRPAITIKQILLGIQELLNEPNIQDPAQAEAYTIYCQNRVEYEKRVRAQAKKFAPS
VIM-2 inhibitor: VIM-2 metallo-beta-lactamase inhibitors, primary screen, biochemical, epi-absorbance readout, Pseudomonas aeruginosa enzyme; purified VIM-2, nitrocefin hydrolysis, epi-absorbance fluorescence; inhibition, % at 5.6 µM; 290,000 tested, 0.89% active;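 active means inhibition above the mean of all tested compounds plus 3 SD, cutoff set per screening run, cut at about 7.5% in these data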;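 further: red hydrolysis product quenches plate fluorescence so inhibitors raise well fluorescence; 0% = enzyme with DMSO and 100% = DMSO without enzyme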
SUMO Mot1 rescue: yeast Mot1-301 growth rescue at high temperature, primary screen, SUMOylation pathway inhibitor project, S. cerevisiae, ATP luminescence, 38.5C; S. cerevisiae Mot1-301 growth rescue; percent above DMSO median, 100 means doubled; growth rescue, % at 18.8 µM; 320,000 tested, 1% active;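 active means every valid replicate shows activation above 250% relative to neutral control wells; inactive means the rest, any valid replicate at or below 250%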;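 further: OY570 slx delta 5 strain wells were the positive control but not used for scaling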
NALP1 yeast inh: NALP1 inflammasome inhibitors in reconstituted yeast, colorimetric, S. cerevisiae, triplicate retest; 280,000 tested, 0.61% active; inhibition, % at 10 µM; S. cerevisiae NALP1/ASC/caspase-1 growth, X-gal OD620, 72 h; AID 2071, 2009; in the data active means inhibition mostly above about 24%, no sharp cut-off; inactive means mostly below about 32%
Yeast Mot1 SUMO: growth restoration of Mot1-301 yeast on galactose, dose response, SUMO pathway inhibitor project, whole organism, S. cerevisiae, ATP luminescence, cherry-picked samples; shares compounds with SUMO Mot1 rescue; S. cerevisiae Mot1-301 galactose growth, 24 h; -100 = growth of slx-deleted rescue strain; growth activity, percent, % at 42 µM; 2,300 tested, under 10 active;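 active means Signal drops as the depositor expects, and the fitted half-maximal dose is no more than ten times the top valid tested dose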;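 further: more negative values mean stronger growth rescue toward the control strain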
The depositor's hits bear a star; / = no result given; + = active, no number; [ ] = another dose, or the depositor's remark. Rows were chosen to be rich in hits. Some 2.9% of all compounds tested hit in one or more screens of this group.

SMILES	IMP-1 inh	FID counter	SUMO HTRF inh	VIM-2 inhibitor	SUMO Mot1 rescue	NALP1 yeast inh	Yeast Mot1 SUMO
S=C(NCCCn1ccnc1)Nc1cccc(Cl)c1	-3	2	24	-2	7	-5	/
CCCCn1cnc2c(c(-c3ccccc3)c(-c3ccccc3)n2Cc2ccco2)c1=N	-1	15	10	0	-14	23	/
Cc1cc(N/N=C/c2ccc(F)cc2)nc(NCc2ccccc2)n1	-1	8	-4	-2	2	0	/
O=C(NCc1ccco1)c1ccccc1-c1nc(-c2ccc(F)cc2)no1	-2	-9	5	-1	-11	8	/
CCOC(=O)N1CCN(S(=O)(=O)c2ccc(Br)s2)CC1	1	-10	-6	2	365*	-10	0
Cc1cc(Nc2cccc([N+](=O)[O-])c2)n2c(nc3ccccc32)c1C#N	-3	0	-12	-2	-12	29	/
CC(C)N(CCO)C(=O)CCc1nnc(Cc2cccc(C(F)(F)F)c2)o1	-5	-12	-2	-4	-6	-10	/
Cc1cnc(=O)[nH]c1SCC(=O)c1ccc(F)cc1	0	-7	12	-1	436*	24	0
Cn1c(SCC(=O)Nc2ccccc2F)nnc1C1CCCCC1	-1	-24	10	-1	-3	15	/
Cc1cc(C)n(C(=O)CNC(=O)c2ccc3c(c2)OCCO3)n1	1	0	10	2	601*	26	0
Clc1cc(Br)ccc1OCCOCCN1CCOCC1	-3	7	4	-2	504*	-10	0
COc1ccc(NS(=O)(=O)c2ccc(NC(C)=O)cc2)c(OC)c1	-3	5	3	-3	29	8	/
COc1ccc(C(NC(=O)C(C)C)c2c(O)ccc3ccccc23)cc1OC (centres undefined)	-2	-33	8	-6	-17	12	/
CC1CCCN(CCCNC(=O)c2cc3c(s2)-c2ccccc2OC3)C1 (centres undefined)	1	29	36	0	2	32	/
CC1(C)CC(=O)C2=C(C1)Oc1ncn(CCO)c(=N)c1C2c1ccccc1 (centres undefined)	1	-4	-2	-1	543*	7	0
CN(CC(=O)Nc1ccccc1C(F)(F)F)C(=O)CC1OC(=O)c2ccccc21 (centres undefined)	-2	-6	3	0	-19	0	/
C=CCOc1ccccc1CN1CCCC(CCC(=O)N(C)CCc2ccccn2)C1 (centres undefined)	-1	5	10	-2	682*	-3	0[21 µM]
CN1c2ccc(Cl)cc2C(=O)NC1C1CC=CCC1 (centres undefined)	-2	-4	17	-1	-16	37	/
FC(F)(F)c1nc2ccccc2n2c(-c3ccc(Cl)cc3Cl)nnc12	-2	1	-3	-3	+	-5	0
COc1cc(C(=O)Nc2sc3c(c2C(=O)O)CCC(C)C3)cc(OC)c1OC (centres undefined)	0	-14	-4	0	438*	15	0
OC(CNCC1CCCO1)Cn1c2ccccc2c2ccccc21 (centres undefined)	-3	21	-13	-2	-18	11	/
CCC(C)(C)n1nnnc1C(c1cccnc1)N1CCC(Cc2ccccc2)CC1 (centres undefined)	-3	-2	-1	-2	594*	11	1
c1ccc2c(c1)CCN2CCN1CCc2ccccc21	0	0	2	-1	-10	-1	/
COc1ccc(OCC(=O)Nc2ccc(C)cc2)cc1	0	-7	9	-3	859*	14	0
O=C(COc1ccc(-n2cnnn2)cc1)NCCc1ccc(F)cc1	-4	2	8	-4	+	10	0
COc1ccc(NC(=O)c2ccc(S(=O)(=O)N(C)c3ccccc3)cc2)cn1	-1	-20	4	-1	+	/	-1
